This is an account of results in ChEMBL document CHEMBL4699485, “Discovery and Development of SPR519 as a Potent, Selective, and Orally Bioavailable Inhibitor of PI3Kα and mTOR Kinases for the Treatment of Solid Tumors” (J Med Chem, 2020).

A short description of data set [1]: Metabolic stability in mouse liver microsomes assessed as parent compound remaining at 10 uM remaining after 120 mins in presence of NADPH by HPLC analysis. Format: ADME, Microsome. The settings on record: read-out: Stabilty. An outline of the steps:
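Compound at 10 µM was incubated with 0.5 mg/mL liver microsomes and 1 mM NADPH (final). Samples were taken at 0, 15, 30, 60 and 120 min and stopped with acetonitrile, then centrifuged and the supernatant analysed by HPLC. Percent parent remaining was set relative to the 0 min peak area (100%).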

The nature of data set [2]: Elimination half life in Swiss mouse at 1 mg/kg, po via gavage by LC-MS/MS analysis. Format: ADME, organism-based. The settings on record: in vivo, read-out: beta t1/2 (converted). The procedure, abridged: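 Female Swiss mice (n=3/group), fasted overnight, given single oral gavage dose in 0.5% CMC/0.5% Tween 80 (10 mL/kg) at 1, 3 or 10 mg/kg. Serial blood sampling at 0.16–8 h into heparinized tubes. Plasma extracted with acetonitrile containing verapamil internal standard and quantified by LC-MS/MS. Cmax, Tmax, AUC and t1/2 derived from the concentration–time profile.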

The test system of another data set is HCT-116. The experiment in a line: Antitumor activity against human HCT-116 cells xenografted in CD1 nude mouse assessed as tumor growth inhibition at 2.5 mg/kg, po administered once daily for 21 days and measured on day 3. The settings on record: time 21.0 day. The data set is classed as functional, organism-based. An outline of the steps: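 Female CD1 nude mice bearing subcutaneous HCT116 xenografts, randomized at average tumor size 120–130 mm³, five per group. Dosed orally once daily at 2.5, 5, 10 or 20 mg/kg for 21 days alongside a vehicle control. Caliper measurement of tumor volume as (width² × length)/2, monitored every third day.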

A further data set deals with A2780. Nature of the data set: Antiproliferative activity against human A2780 cells after 48 hrs by MTT assay. Format: functional, cell-based. The following applies: A2780, 48 h. The procedure, abridged: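 A2780 cells grown in DMEM with 10% FBS, L-glutamine and antibiotics, seeded at 10000 cells/well and allowed to adhere overnight. Treated 48 h across 20 µM–0.001 µM. MTT (5 mg/mL in PBS) added for 4 h, formazan dissolved in DMSO, absorbance read at 550 nm. % inhibition fit to a four-parameter log inhibitor vs response curve.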

For data set [3], the target named is High affinity nerve growth factor receptor (Homo sapiens) (UniProt P04629). Nature of the data set: Inhibition of human TRKA at 1 uM using fluorescently labeled peptide substrate measured after 3 hrs by microfluidic mobility shift assay relative to control. An outline of the steps: (§1)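 Single-concentration screen at 1 µM in duplicate, 1% final DMSO. Kinase (typically 1 nM), fluorescently labeled peptide substrate (typically 1 µM), ATP at Km and Mg²⁺ incubated about 3 h at 25 °C, then EDTA-quenched. Substrate and phosphorylated product separated by microfluidic electrophoresis and quantified by fluorescence.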
High affinity nerve growth factor receptor (Homo sapiens), sequence (P04629 33-796 limits assumed): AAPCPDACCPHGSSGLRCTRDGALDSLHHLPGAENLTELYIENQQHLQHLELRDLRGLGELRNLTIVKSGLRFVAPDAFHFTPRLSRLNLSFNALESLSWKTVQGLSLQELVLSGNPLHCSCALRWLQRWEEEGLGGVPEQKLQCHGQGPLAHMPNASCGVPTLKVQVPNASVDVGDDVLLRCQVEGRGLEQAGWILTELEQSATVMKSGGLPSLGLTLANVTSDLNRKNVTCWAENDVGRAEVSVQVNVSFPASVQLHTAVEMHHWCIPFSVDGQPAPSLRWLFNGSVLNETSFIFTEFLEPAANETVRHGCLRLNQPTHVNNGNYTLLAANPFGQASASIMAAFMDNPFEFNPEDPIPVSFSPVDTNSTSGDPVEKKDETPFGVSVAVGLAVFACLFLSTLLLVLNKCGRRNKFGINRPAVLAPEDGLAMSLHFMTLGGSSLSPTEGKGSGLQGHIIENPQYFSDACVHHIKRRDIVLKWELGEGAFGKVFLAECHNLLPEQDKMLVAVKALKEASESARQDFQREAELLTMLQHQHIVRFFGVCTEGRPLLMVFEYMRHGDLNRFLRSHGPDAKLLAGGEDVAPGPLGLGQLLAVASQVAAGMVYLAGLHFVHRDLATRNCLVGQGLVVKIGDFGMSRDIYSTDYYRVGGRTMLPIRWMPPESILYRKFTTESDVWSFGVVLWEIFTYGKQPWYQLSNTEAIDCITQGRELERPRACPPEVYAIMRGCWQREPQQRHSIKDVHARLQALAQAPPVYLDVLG

The next data set deals with SK-OV-3. Nature of the data set: Antitumor activity against human SK-OV-3 cells xenografted in po dosed CD1 nude mouse assessed as reduction in tumor volume administered once daily for 27 days and measured at 3 days interval during compound dosing. Format: functional, organism-based. The following applies: dose mg/kg 2.5-10, time 27.0 day. The procedure, abridged: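 Female CD1 nude mice bearing subcutaneous SK-OV-3 xenografts, randomized at average tumor size 120–130 mm³, five per group. Given oral doses of 2.5, 5 or 10 mg/kg once daily for 27 days alongside a vehicle control. Tumor volume from caliper length and width as (width² × length)/2, tracked every third day. Two-way ANOVA with Dunnett's test, n=5.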

Data set [4] has as its target Glycogen synthase kinase-3 beta (Homo sapiens) (UniProt P49841). The experiment in a line: Inhibition of human GSK3B at 1 uM using fluorescently labeled peptide substrate measured after 3 hrs by microfluidic mobility shift assay relative to control. An outline of the steps: as §1
Data set [5] in a line: Toxicity in Swiss mouse assessed as change in body coat at 10 mg/kg, po administered twice daily via gavage for 5 days and measuring daily during compound dosing. The data set is classed as organism-based. The following applies: in vivo, 120 h, time 5 day. An outline of the steps: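 Female Swiss mice (3 treated, 2 vehicle controls) received oral gavage twice daily for 5 days, with compound formulated in 0.5% CMC and Tween 80. Body weight, body temperature, body coat, feed intake, eyes, feces and general activity were observed daily.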

Data set [6] in a line: Drug level in Swiss mouse brain at 30 mg/kg, po administered twice daily via gavage for 5 days and measured post last dose by LC-MS/MS analysis. The data set is classed as ADME, organism-based. The settings on record: in vivo, 120 h, time 5 day. An outline of the steps:
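Female Swiss mice (n=3) given 30 mg/kg in 0.5% CMC/Tween 80 by oral gavage twice daily for 5 days, with two vehicle controls. After sacrifice, liver, kidney, lung, uterus and brain were collected, homogenized in water and solvent-extracted. Drug concentration (ng/g) measured by LC-MS/MS.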

Data set [7] addresses Dual specificity mitogen-activated protein kinase kinase 1 (Homo sapiens) (UniProt Q02750). Nature of the data set: Inhibition of human MEK1 at 1 uM using fluorescently labeled peptide substrate measured after 3 hrs by microfluidic mobility shift assay relative to control. The procedure, abridged: as §1

As usually defined, the IC50 is the concentration that gives 50% inhibition. A lower IC50 goes with greater potency. As a reminder, the inhibition is the relative decrease from the control value, in per cent.

SMILES strings stand for the structures. Activity calls are given as the source filed them. No cut-off for these calls is given here.

Dual specificity mitogen-activated protein kinase kinase 1 (Homo sapiens), sequence (Q02750 whole entry): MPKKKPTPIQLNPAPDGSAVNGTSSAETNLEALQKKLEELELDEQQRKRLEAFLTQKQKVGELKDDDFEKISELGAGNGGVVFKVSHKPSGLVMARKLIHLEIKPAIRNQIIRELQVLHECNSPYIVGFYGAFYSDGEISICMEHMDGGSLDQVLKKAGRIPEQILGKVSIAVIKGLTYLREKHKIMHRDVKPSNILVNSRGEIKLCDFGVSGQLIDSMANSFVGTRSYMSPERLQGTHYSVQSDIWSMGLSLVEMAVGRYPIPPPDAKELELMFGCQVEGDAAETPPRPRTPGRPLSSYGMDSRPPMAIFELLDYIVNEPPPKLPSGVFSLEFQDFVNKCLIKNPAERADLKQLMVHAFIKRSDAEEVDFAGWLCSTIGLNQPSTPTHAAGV
Glycogen synthase kinase-3 beta (Homo sapiens), sequence (P49841 whole entry, looked up): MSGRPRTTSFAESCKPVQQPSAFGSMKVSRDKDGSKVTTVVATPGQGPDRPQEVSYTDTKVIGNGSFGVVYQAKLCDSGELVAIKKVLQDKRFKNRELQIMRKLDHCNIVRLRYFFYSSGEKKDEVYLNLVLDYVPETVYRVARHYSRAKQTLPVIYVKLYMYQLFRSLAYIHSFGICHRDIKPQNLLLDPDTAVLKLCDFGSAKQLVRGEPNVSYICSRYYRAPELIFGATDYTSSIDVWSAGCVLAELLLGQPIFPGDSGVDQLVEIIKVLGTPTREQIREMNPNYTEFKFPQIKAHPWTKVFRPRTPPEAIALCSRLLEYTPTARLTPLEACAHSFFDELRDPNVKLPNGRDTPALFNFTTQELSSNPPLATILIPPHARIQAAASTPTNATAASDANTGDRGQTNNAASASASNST

`CN(C)C(=O)c1ccc(Oc2nc(-c3cnc(N)s3)nc(N3CCOCC3)n2)cc1`: in data set [1], the remaining at 2 h, 10 µM is 103%. Also, the half-life in data set [2] is 2.66 h. The TGI result in the data set on HCT-116 is “Active”. The compound further showed a half-inhibitory concentration (IC50) in the data set with A2780 of 230 nM. Moreover, the inhibition in data set [3] is 3%; in [4] it was -1%; in data set [7] it was 0%. Moreover, the values for the Activity entry (in the data set on SK-OV-3; in data set [5]) were “Dose-dependent effect” and “Non-Toxic”, respectively. In data set [6], the Drug uptake result is listed as “Not Active”.
